Measurements reported in ChEMBL document CHEMBL3045023, “Design, synthesis, and antiviral activity evaluation of phenanthrene-based antofine derivatives” (2012).

Key:
Format in all cases: functional
Tobacco mosaic virus [1] = assay: Antiviral activity against Tobacco mosaic virus (TMV) inoculation on Nicotiana tabacum L. whole leaves assessed as virus infection protective effect at 500 ug/mL measured 3 to 4 days post inoculation
Method in brief: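 On N. tabacum L. leaves of the same age, compound was smeared on the left half and solvent on the right half as control. After 12 h, leaves were dusted with silicon carbide, brush-inoculated with TMV (6 × 10−3 mg/mL), then washed. Local lesions were counted 3–4 days later, in triplicate. Inhibition % was calculated from average lesion numbers versus control.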

Tobacco mosaic virus [2] = assay: Antiviral activity against Tobacco mosaic virus (TMV) inoculation on Nicotiana tabacum L. whole leaves assessed as virus infection curative effect at 500 ug/mL measured 3 to 4 days post inoculation
Method in brief: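 Whole N. tabacum L. leaves of the same age were inoculated with TMV (6.0 × 10−3 mg/mL), then washed and dried. Compound was then smeared on the left half and solvent on the right half as control. Local lesions were counted 3–4 days post-inoculation, in triplicate. Inhibition % was calculated from average lesion numbers versus control.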

Tobacco mosaic virus [3] = assay: Antiviral activity against Tobacco mosaic virus (TMV) inoculation on Nicotiana tabacum L. whole leaves assessed as virus inactivation effect at 500 ug/mL measured 3 to 4 days post inoculation
Method in brief: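 TMV was mixed with an equal volume of compound solution for 30 min. The mixture was inoculated on the left half of N. tabacum L. leaves, and virus mixed with solvent on the right half as control. Local lesions were recorded 3–4 days post-inoculation, in triplicate. Inhibition % was calculated from average lesion numbers versus control.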

Tobacco mosaic virus [4] = assay: Antiviral activity against Tobacco mosaic virus (TMV) assessed as inhibition of viral growth at 500 ug/mL; details: read-out: GI
Method in brief: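 Leaves of 5–6-growth-stage tobacco were rub-inoculated with TMV juice (5.88 × 10−2 μg/mL), then cut into halves along the main vein. One half was immersed in 500 μg/mL compound and the other in double-distilled water, each for 20 min. Halves were cultured at 25 °C for 72 h, with at least 3 replicates. Inhibition % = (control − treated average lesion number)/control × 100.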

Row | Compound | Activity (Tobacco mosaic virus [1]) [%] | Activity (Tobacco mosaic virus [2]) [%] | Activity (Tobacco mosaic virus [3]) [%] | inhibition of growth at 500 µg/mL (Tobacco mosaic virus [4]) [%]
1 | COc1cc2c(Br)c(CBr)c3cc(OC)c(OC)cc3c2cc1OC | 5.2 | 1.8 | 4.3 | 6.1
2 | CCN(CC)C(=O)[C@H]1CCCN1Cc1c(Br)c2cc(OC)c(OC)cc2c2cc(OC)ccc12 | 33.1 | 31.4 | 27.6 | 35.7
3 | COc1ccc2c(Br)c(CN3CCC[C@H]3C#N)c3cc(OC)c(OC)cc3c2c1 | 24.5 | 18.9 | 27.7 | 20.9
4 | COc1ccc2c(CN3CCC[C@H]3C(N)=O)c(Br)c3cc(OC)c(OC)cc3c2c1 | 0 | 5.6 | 14.5 | 0
5 | CCN(CC)C(=O)[C@H]1CCCN1Cc1c(Br)c2ccc(OC)cc2c2cc(OC)c(OC)cc12 | 27.1 | 31.6 | 26.9 | 35.6
6 | COc1cc2cc(C(=O)N3CCCCC3)c3cc(OC)c(OC)cc3c2cc1OC | 30.6 | 28.9 | 24.5 | 32.5
7 | CCN(CC)C(=O)[C@H]1CCCN1Cc1c(Br)c2cc(OC)c(OC)cc2c2c(Br)c(OC)ccc12 | 39.2 | 35.8 | 30.2 | 42.6
8 | CCN(CC)C(=O)c1cccn1Cc1c(Br)c2cc(OC)c(OC)cc2c2cc(OC)c(OC)cc12 | 13.1 | 10.6 | 20 | 18.2
9 | COc1cc2cc(CN3C(=O)CC[C@H]3C(=O)OC(C)(C)C)c3cc(OC)c(OC)cc3c2cc1OC | 23.5 | 16.8 | 27.1 | 14.2
10 | CCN(CC)C(=O)[C@H]1CCCCN1Cc1c(Br)c2cc(OC)c(OC)cc2c2cc(OC)ccc12 | 21.3 | 17.6 | 15.4 | 12.1
11 | CCN(CC)C(=O)[C@@H]1CCCN1Cc1c(Br)c2cc(OC)c(OC)cc2c2c(Br)c(OC)ccc12 | 26.1 | 23.5 | 20.7 | 32.5
12 | COC(=O)[C@@H]1CCCN1C(=O)/C(=C/c1ccc(OC)c(OC)c1)c1ccc(OC)c(OC)c1 | 23.6 | 17.2 | 21.1 | 17.5
13 | CCN(CC)C(=O)[C@H]1CCCN1Cc1c(Br)c2cc(OC)c(OC)cc2c2cc(OC)c(OC)cc12 | 27.6 | 30.2 | 21.3 | 33.3
14 | COc1cc2cc(CN3CCCCC3)c3cc(OC)c(OC)cc3c2cc1OC | 35.9 | 35.2 | 30 | 38.4
15 | COc1cc2cc(C(=O)N3CCC[C@H]3CO)c3cc(OC)c(OC)cc3c2cc1OC | 25.6 | 30.2 | 29.5 | 32.8
16 | CCN(CC)C(=O)[C@@H]1CCCN1Cc1c(Br)c2ccc(OC)cc2c2cc(OC)c(OC)cc12 | 16.8 | 8.9 | 23.7 | 12.5
17 | COc1cc2cc(CN3CCC[C@H]3CBr)c3cc(OC)c(OC)cc3c2cc1OC | 21.1 | 16.3 | 20.3 | 32.1
18 | COC(=O)[C@@H]1CCCN1Cc1c(Br)c2cc(OC)c(OC)cc2c2cc(OC)c(OC)cc12 | 33.3 | 27.8 | 21.4 | 19.6
19 | COc1ccc2c(Br)c(CN3CCC[C@H]3C(N)=O)c3cc(OC)c(OC)cc3c2c1 | 32.4 | 30.7 | 12.3 | 35.5
20 | COc1cc2cc(CN3C(=O)CC[C@H]3C(=O)O)c3cc(OC)c(OC)cc3c2cc1OC | 35.3 | 25.6 | 33.7 | 32.4
21 | COc1ccc(/C=C(/C(=O)O)c2ccc(OC)c(OC)c2)cc1OC | 1.9 | 2.7 | 4.1 | 2.3
22 | CCN(CC)C(=O)[C@@H]1CCCCN1Cc1c(Br)c2cc(OC)c(OC)cc2c2cc(OC)ccc12 | 34.3 | 26.4 | 25.2 | 30.7

Row | Compound | Activity (Tobacco mosaic virus [1]) [%] | Activity (Tobacco mosaic virus [2]) [%] | Activity (Tobacco mosaic virus [3]) [%] | inhibition of growth at 500 µg/mL (Tobacco mosaic virus [4]) [%]
23 | O=C1NCNC(=O)N1 | – | – | – | 50
24 | CCN(CC)C(=O)[C@@H]1CCCCN1Cc1c(Br)c2cc(OC)c(OC)cc2c2cc(OC)c(OC)cc12 | 28.5 | 26.3 | 21.5 | 19.7
25 | COc1ccc2c(CN3CCC[C@H]3C#N)c(Br)c3cc(OC)c(OC)cc3c2c1 | 15.3 | 20.5 | 12.6 | 22.7
26 | CCN(CC)C(=O)[C@H]1CCCCN1Cc1c(Br)c2cc(OC)c(OC)cc2c2cc(OC)c(OC)cc12 | 21.7 | 14.2 | 13.7 | 23.5
27 | CC(=O)N1CN(C(C)=O)C(=O)NC1=O | – | – | – | 50
28 | COc1cc2c(Br)c(CN3CCC[C@@H]3C(N)=O)c3cc(OC)c(OC)cc3c2cc1OC | 15.3 | 12.2 | 0 | 10.5
29 | CCN(CC)C(=O)[C@@H]1CCCN1Cc1c(Br)c2cc(OC)c(OC)cc2c2cc(OC)ccc12 | 18.9 | 14.2 | 15.7 | 23.5
30 | COc1cc2cc(CN3CCC[C@H]3CO)c3cc(OC)c(OC)cc3c2cc1OC | 25.2 | 23.5 | 17.4 | 15.9
31 | COc1cc2cc(C(=O)N3CCC[C@H]3CBr)c3cc(OC)c(OC)cc3c2cc1OC | 36.9 | 26.7 | 27.6 | 21.9
32 | COc1cc2cc(C(=O)N3CCC[C@H]3C=O)c3cc(OC)c(OC)cc3c2cc1OC | 21.4 | 20.3 | 15.2 | 22.2
33 | CCN(CC)C(=O)[C@@H]1CCCN1Cc1c(Br)c2ccc(OC)c(Br)c2c2cc(OC)c(OC)cc12 | 15.3 | 22.3 | 17.8 | 19.6
34 | COc1cc2c(Br)c(CN3CCC[C@H]3C(=O)O)c3cc(OC)c(OC)cc3c2cc1OC | 10.2 | 13.5 | 17 | 20.4
35 | COc1ccc(/C=C(/C(=O)N2CCC[C@H]2CO)c2ccc(OC)c(OC)c2)cc1OC | 19.3 | 18.1 | 20.9 | 11.7
36 | COc1cc2cc(C(=O)O)c3cc(OC)c(OC)cc3c2cc1OC | 4.8 | 3.6 | 4.2 | 0
37 | COc1cc2c(Br)c(CN3CCC[C@H]3C#N)c3cc(OC)c(OC)cc3c2cc1OC | 33.3 | 18.2 | 10.3 | 24.7
38 | COc1cc2c(Br)c(CN3CCC[C@H]3C(=N)OC(C)(C)C)c3cc(OC)c(OC)cc3c2cc1OC | 42.2 | 40.3 | 36.6 | 39.7
39 | CCN(CC)C(=O)[C@H]1CCCN1Cc1c(Br)c2ccc(OC)c(Br)c2c2cc(OC)c(OC)cc12 | 20.3 | 13.3 | 10.4 | 22.4
40 | COc1cc2cc(C(=O)N3CCC[C@H]3C#N)c3cc(OC)c(OC)cc3c2cc1OC | 10.3 | 15.6 | 17.6 | 12.5
41 | COc1cc2c(Br)c(CN3CCC[C@H]3C(N)=O)c3cc(OC)c(OC)cc3c2cc1OC | 39.5 | 36.6 | 42.1 | 44.3
42 | NC(=O)c1ncn([C@@H]2O[C@H](CO)[C@@H](O)[C@H]2O)n1 [RIBAVIRIN] | 34.2 | 34.5 | 32.1 | 38.5
43 | COc1cc2cc(C(=O)N3CCC[C@H]3C(N)=O)c3cc(OC)c(OC)cc3c2cc1OC | 24.3 | 23.5 | 25.3 | 27
44 | CCN(CC)C(=O)[C@@H]1CCCN1Cc1c(Br)c2cc(OC)c(OC)cc2c2cc(OC)c(OC)cc12 | 25.3 | 21.6 | 22 | 17.2
